The list is not random: actives were taken first. Their share in the collection is about 1.4%.
Env fusion inh: inhibitors of HIV Env-mediated cell fusion; HeLa-JRFL Env/CEM21 cell fusion, luciferase; inhibition, % at 12.3 µM; 360,000 tested, 1.1% active;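 active = mean replicate inhibition score of at least 50 and every replicate individually at or above 50; inconclusive = only one of the two criteria met; inactive = mean below 50 and not all replicates reaching 50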
GSIS activator: primary screen for activators of insulin secretion dependent on glucose, INS-1E cells, GLuc reporter luminescence; INS-1E GLuc reporter insulin secretion, 2-3 h; activation, % at 16.6 µM; 370,000 tested, 0.61% active; AID 743287;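 active = lowest replicate activation of at least 40%, so every replicate reaches that level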
GSK3A inh: inhibitors of human GSK-3 alpha kinase | P49840 | ADP-Glo luminescence, 60 min | inhibition, % at 10 µM | 320,000 tested, 0.1% active | AID 2650;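 active = more than half of replicates show inhibition above 20%; inconclusive = some but at most half of replicates above 20% inhibition; inactive = no replicate shows inhibition above 20%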;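 note: GST-tagged GSK-3 alpha with peptide substrate and 25 µM ATP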
GSK3beta inhib: blocks human GSK3beta kinase activity; activity score (negative = inhibition), % at 10 µM; AID 2097; 300,000 tested, 0.038% active; GST-GSK3beta kinase, ADP-Glo luminescence, 60 min; hits give low values;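 active = more than half of replicate wells score below -50%, meaning over 50% inhibition versus plate controls; inconclusive = some replicates but at most half score below -50%; inactive = no replicate scores below -50%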
Target sequence (P49841 whole entry, looked up): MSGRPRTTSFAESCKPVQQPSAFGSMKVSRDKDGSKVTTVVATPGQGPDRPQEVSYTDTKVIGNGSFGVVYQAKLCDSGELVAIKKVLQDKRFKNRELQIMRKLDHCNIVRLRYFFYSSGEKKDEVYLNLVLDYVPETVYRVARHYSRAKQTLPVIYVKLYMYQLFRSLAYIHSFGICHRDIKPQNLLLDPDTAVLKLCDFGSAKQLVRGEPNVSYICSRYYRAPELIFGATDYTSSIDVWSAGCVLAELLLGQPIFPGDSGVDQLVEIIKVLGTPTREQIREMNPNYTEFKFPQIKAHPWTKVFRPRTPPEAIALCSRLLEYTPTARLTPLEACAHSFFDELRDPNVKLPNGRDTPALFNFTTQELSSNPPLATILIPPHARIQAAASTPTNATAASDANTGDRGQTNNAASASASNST
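Assay system: GST-tagged human GSK3beta kinase, cell-free; Input: 1.6 ng GSK3beta; Medium: Tris/MgCl2 kinase buffer; Timing: 60 min enzyme reaction, room temperature; Signal: ADP-Glo luminescence quantifying ADP generated by kinase; Evaluation: score relative to plate controls; Benchmarks: DMSO neutral wells and GW8510 at 20 µM as positive.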
STK33 kinase inh: inhibitors of human STK33 kinase; Q9BYT3; purified STK33, MBP phosphorylation, ADP-Glo luminescence; inhibition, % at 10 µM; 320,000 tested, 0.073% active;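 active = inhibition at or above 25%, using the most active replicate where run in duplicate; inactive = inhibition below 25%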
CDK5 inh: blocks human CDK5/p35 kinase activity; Q00535+Q15078; Recombinant CDK5/p35, ADP-Glo luminescence, 60 min; inhibition, % at 10 µM; 330,000 tested, 0.01% active; AID 488839;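 active = highest replicate inhibition of at least 50% and at least 75% of replicates reaching 50%; inconclusive = only one of the two criteria met; inactive = both criteria failed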
A number is an active result; 0 = inactive; ? = inconclusive; - = no result given.

SMILES | Env fusion inh | GSIS activator | GSK3A inh | GSK3beta inhib | STK33 kinase inh | CDK5 inh
COc1ccc(NC(=O)Nc2ccc3c(c2)C(=O)N([C@@H](C)CO)C[C@H](C)[C@H](CN(C)C(=O)c2ccccc2)OCCCC[C@@H](C)O3)cc1 | 0 | 0 | - | - | - | -
Cc1nc(N2CCOCC2)nc(N2CCCCC2C)c1[N+](=O)[O-] (configuration not stated) | 0 | 0 | 0 | 0 | 0 | 0
CN1CCCC1CCNc1ccc2oc3ccccc3c(=O)c2c1 (configuration not stated) | 0 | - | 0 | 0 | 39 | -
COc1ccc(C(=O)Nc2cccc3cccnc23)cc1OC | - | 0 | 0 | 0 | 0 | 0
C[C@@H]1CN([C@@H](C)CO)S(=O)(=O)c2ccc(-c3cncnc3)cc2O[C@@H]1CN(C)Cc1cccnc1 | 0 | 0 | - | - | - | -
COCCN(C(=O)COC(=O)Cc1cccc(OC)c1)c1c(N)n(CC(C)C)c(=O)[nH]c1=O | 0 | 53 | 0 | 0 | 0 | 0
C[C@@H]1CN([C@@H](C)CO)C(=O)c2cc(C3=CCCC3)cnc2O[C@H]1CN(C)Cc1ccccn1 | 0 | 0 | - | - | - | -
C[C@H](CO)N1C[C@H](C)[C@H](CN(C)S(=O)(=O)c2ccc(F)cc2)Oc2ncc(C#Cc3ccccc3)cc2C1=O | 0 | 0 | - | - | - | -
COc1ccc(N/C(N)=N/c2nc(C)cc(C)n2)cc1 | 0 | 0 | - | - | - | -
CC1(C)Cc2c(cnn2-c2ccccc2)C(NC(=O)CCCN2CCCCC2=O)C1 (configuration not stated) | 0 | 0 | 0 | 0 | 0 | 0
CCC(=O)N1C[C@H](C)[C@H](OC)CN(C)C(=O)c2ccc(NC(=O)c3ccc(F)cc3)cc2OC[C@H]1C | - | 0 | - | - | - | -
CO[C@@H]1CN(C)C(=O)c2ccc(NC(=O)CC(F)(F)F)cc2OC[C@H](C)N(C(=O)C2CC2)C[C@@H]1C | - | 0 | - | - | - | -
CC1Cc2ccccc2N1c1ncnc(N)c1[N+](=O)[O-] (configuration not stated) | 65 | 0 | 0 | 0 | 0 | 0
CC(C)CCSc1nc(N)c(C#N)cc1C#N | 82 | 0 | 0 | 0 | 0 | 0
O=C(Nc1ccc(Cl)cc1)N[C@@H]1CC[C@@H](CCn2cc(C3(O)CCCC3)nn2)O[C@H]1CO | 0 | 0 | - | - | - | -
COC(=O)C1=C(C)N(Cc2cccc(C(F)(F)F)c2)C(=NCc2ccc(C(F)(F)F)cc2)NC1c1ccc(F)cc1 (configuration not stated) | 0 | 875.3 | - | - | - | -
CCOC(=O)c1[nH]cnc1C(=O)NC(C)C | - | 41.4 | 0 | 0 | 0 | 0
Cc1cccc(-c2nc3ccccc3c3nncn23)c1 | 0 | - | 0 | 0 | 52.7 | 0
c1ccc(CSc2nnc(-c3ccncc3)o2)cc1 | 0 | - | 67 | 0 | 0 | 0
COC(=O)CCn1nnc(-c2ccc(C(C)C)cc2)n1 | 66 | - | 0 | 0 | 0 | 0
O=S(=O)(N1CCOCC1)n1c(Cc2ccccc2)nc2ccccc21 | - | 49 | 0 | 0 | 0 | 0
C=CCN1C(=S)CC(c2ccccc2)=Nc2ccccc21 | 92 | 0 | 0 | 0 | 0 | 0
C[C@@H]1CN([C@H](C)CO)C(=O)c2cc(NC(=O)Nc3cccc4ccccc34)ccc2O[C@H]1CN(C)S(=O)(=O)c1ccccc1 | 0 | 0 | - | - | - | -
COCC(=O)N[C@@H]1CC[C@H](CC(=O)NCc2ccc(Cl)cc2)O[C@H]1CO | 0 | 0 | - | - | - | -
CN=c1scc(-c2ccccc2F)n1/N=C/c1ccc[nH]1 | 67 | 0 | 0 | 0 | 0 | 0
SMILES | Env fusion inh | GSIS activator | GSK3A inh | GSK3beta inhib | STK33 kinase inh | CDK5 inh
C[C@@H]1CN([C@@H](C)CO)C(=O)c2cc(NS(C)(=O)=O)ccc2O[C@@H](C)CCCCO[C@H]1CN(C)Cc1ccc(C(F)(F)F)cc1 | - | 0 | - | - | - | -
CCC(=O)N(C)C[C@H]1Oc2cc(C#C[C@@H](C)O)ccc2S(=O)(=O)N([C@H](C)CO)C[C@@H]1C | - | 0 | - | - | - | -
Cc1ccn2c(NC3CCCC3)c(-c3ccncc3)nc2c1 | 0 | 0 | - | 0 | 0 | 0
CCCNc1nc2c(c(=O)[nH]c(=O)n2C)n1Cc1ccc(F)cc1 | 0 | 0 | 0 | 0 | 0 | 0
COc1cccc(S(=O)(=O)N[C@H]2CC[C@H](CC(=O)NCc3ccncc3)O[C@H]2CO)c1 | 0 | 0 | - | - | - | -
CCC1(O)C(=O)OCc2c1cc1n(c2=O)Cc2cc3c(N)cccc3nc2-1 (configuration not stated) | 68 | - | - | - | - | 0

Compound activity from PubChem.
